Screening data (PubChem)
An excerpt weighted towards active compounds, which were near 1.8% of everything screened.
Jurkat NFkB inh = inhibitors of the PMA/ionomycin-induced NF-kB reporter in Jurkat cells | PMA/ionomycin-induced NF-kB luciferase reporter, luminescence | inhibition, % at 4 µM | 330,000 tested, 0.53% active; in the data active means inhibition above about 50%
CRFBP-R2 block = antagonists of CRF-binding protein/CRF-R2 receptor complex | AID 588475 | 350,000 tested, 0.59% active | inhibition, % at 11.8 µM | HEK293 CRF-R2/CRF-BP, CRF-induced calcium fluorescence;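 active means inhibition of the ligand-induced calcium signal above about 50% at the single tested concentration, limit read from the data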
CHOP UPR activ = activators of apoptotic arm of unfolded protein response (CHOP). CHO-CHOP luciferase reporter, UPR activation, luminescence; percent of tunicamycin response over DMSO baseline. 330,000 tested, 0.34% active. activation, % at 10 µM. AID 449763;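 active means at 10 µM dose, activation of 40% or more, normalized to positive control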
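Assay system: CHO cells with stable CHOP pathway luciferase reporter; Buffer or medium: F12 plus 10% serum; Times: 16-18 h cell attachment, then 6 h compound exposure, 37 °C; Signal: luciferase luminescence; Read-out basis: percent activation relative to tunicamycin control; Control set: tunicamycin high control, DMSO low control.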
UPR XBP1 act = adaptive UPR (XBP1) activation | CHO-XBP1 luciferase reporter, IRE1-XBP1 UPR activation, luminescence; percent of tunicamycin response, DMSO as zero | activation, % at 20 µM | 330,000 tested, 0.33% active | AID 463104;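 active means versus positive control, 20 µM dose yields 30% or more activation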
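Test system: CHO-XBP1 luciferase reporter cells | Buffer or medium: Serum-containing F12 medium, 10% FBS | Schedule: 6 h compound exposure at 37 °C, 5% CO2 | Detection: Steady-Glo luciferase glow luminescence, 10 min after reagent addition | Read-out basis: Activation, % of tunicamycin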
697 NFkB inh = lowers PMA/ionomycin-induced NF-kB signal in 697 B cells; 697 B-cell NF-kB luciferase reporter, 16 h; inhibition, % at 4 µM; 330,000 tested, 0.33% active; AID 435022; in the data active means inhibition above about 35%
Numbers stand for hits; n = inactive; x = no result given.

SMILES	Jurkat NFkB inh	CRFBP-R2 block	CHOP UPR activ	UPR XBP1 act	697 NFkB inh
CCc1ccc(C(=O)Cc2cc3cccc(OC)c3oc2=O)cc1	n	n	n	n	n
CC[C@H](C)[C@@H](CN[C@H](CCCCNC)CNC)NCC1CCCC1	n	n	n	n	n
CN1CCN(C(=O)c2ccc(CNS(=O)(=O)c3ccc(F)c(Cl)c3)cc2)CC1	n	n	n	n	n
COc1ccc(N(CC(=O)N/N=C/c2ccc3c(c2)OCO3)S(=O)(=O)c2ccc(NC(C)=O)cc2)cc1	n	54.2	n	n	n
CCOc1ccc2c(c1)/C(=N/N1C(=O)c3ccccc3C1=O)C(=O)N2	n	105	n	n	n
CC(=O)NCCc1c(C)n(Cc2ccccc2)c2ccccc12	n	n	n	n	n
CCOc1ccc(NS(=O)(=O)c2ccc(-c3cnc(C4CC4)o3)cc2)cc1	n	n	n	n	n
Cc1ccc(OCC(=O)NNC(=O)Nc2ccc(Cl)cc2)c(Br)c1	n	n	n	n	n
COc1ccc(C(=O)OCn2nnc3ccccc3c2=O)cc1[N+](=O)[O-]	n	n	n	n	n
O=C(NC1CC1)c1ccc(NC(=O)C2CCCCC2)cc1	x	n	x	x	x
CN(CC(=O)Nc1ccc(Cl)c(C(F)(F)F)c1)C(=O)c1cnccn1	n	n	n	n	n
COc1ccc(-c2nn(-c3ccccc3C)cc2CNCc2cccnc2)cc1F	n	73.3	n	n	n
O=C(/C=C\Nc1ccc2c(c1)OCO2)c1cccs1	n	n	n	n	n
Cc1ccc(N2C(=O)C3C4C=CC(CC4)C3C2=O)cc1[N+](=O)[O-] (centres undefined)	n	73.0	n	n	n
O=C(Nc1cc(C(=O)Nc2ccccc2C(=O)O)cc(C(=O)Nc2ccccc2C(=O)O)c1)c1ccccc1	n	104	n	n	n
CC1=C2C3OC(=O)C(C)C3CCC2(C)C=C(Br)C1=O (centres undefined)	x	n	x	x	x
COc1ccc(CN2CCC(CO)(CCOc3ccccc3)CC2)cc1C	n	87.5	n	n	n
Cc1ccsc1CN(C(=O)c1ccccc1)C1CCS(=O)(=O)C1 (centres undefined)	n	n	n	n	n
O=C(NCCCc1ccccc1)c1cccc(NC(=O)C2CCCC2)c1	x	n	x	x	x
CCOC(=O)Cn1nc(C)c([N+](=O)[O-])c1C	n	n	n	n	n
O=C(NNc1ncnc2c1cnn2-c1ccc(F)cc1)c1ccco1	n	68	n	n	n
CCCCN(C)CCCNC(=O)C1(O)c2ccccc2NC(=O)N1c1ccc(Cl)cc1 (centres undefined)	n	n	n	n	n
CC(C)(C)OC(=O)N1CCc2onc(-c3ccc(N)cc3)c2C1=O	x	n	x	x	x
CCOc1ccc(-c2cc(C(=O)N3CCN(c4ccccn4)CC3)c3ccccc3n2)cc1	n	n	n	n	n
CCOc1cc(/C=C2/SC(=S)NC2=O)ccc1OC(=O)c1ccco1	n	68.9	n	n	n
SMILES	Jurkat NFkB inh	CRFBP-R2 block	CHOP UPR activ	UPR XBP1 act	697 NFkB inh
COc1ccc(-c2cc(C(F)(F)F)n3nc(C(N)=O)cc3n2)cc1	x	n	x	x	x
COCCCn1c(SCC(=O)Nc2ccccc2F)nnc1-c1ccoc1C	n	103	n	n	n
Cc1ccc(-c2csc3nnc(SCC(=O)N4CCN(Cc5ccccc5)CC4)n23)cc1	n	66	n	n	n
COc1ccc(/C=C2\NC(=O)C(C=NCc3ccccc3)=C2O)cc1	n	n	n	n	n
O=[N+]([O-])c1cccc(S(=O)(=O)Nc2nc3ccccc3nc2Nc2cccc(S(=O)(=O)N3CCCCC3)c2)c1	x	90	x	x	x
COc1ccccc1C(=O)COC(=O)c1c(-c2ccccc2)noc1C	n	50.2	n	n	n
COc1ccc(S(=O)(=O)N2CCN(C(=O)CCCN3C(=O)NC4(CCCC4)C3=O)CC2)cc1	n	55	n	n	n
Cc1ccccc1NC(=O)c1ccc(-c2ccc(Cl)cc2Cl)o1	n	66.2	n	n	n
COc1cc2c(cc1NC(=O)COC(=O)[C@@H](NC(=O)c1ccccc1)C(C)C)oc1ccccc12	n	n	n	n	n
Cc1cc[n+](CC[n+]2ccc(C)cc2)cc1	n	n	n	n	n
CC1CCCCC1NC(=O)CCCCCn1c(=S)[nH]c2ccsc2c1=O (centres undefined)	n	93	n	n	n
COc1cccc(CC(CC(=O)O)C(=O)Nc2cc(C)ccc2C)c1 (centres undefined)	n	n	n	n	n
Cc1ccc(NC(=O)COC(=O)c2cccnc2Cl)cc1S(=O)(=O)N1CCOCC1	n	64.0	n	n	n
O=C(CNc1ccccc1)N/N=C/c1ccc([N+](=O)[O-])o1	n	85.4	n	n	n
Cc1ccnc(SCC(=O)N2CCN(c3ccccc3)CC2)n1	n	n	n	n	n
CCCCNc1nc(CC)c2c(c1C#N)CCCC2	n	61	n	n	n
CCN(CC(=O)Nc1ccccc1OC)C(=O)CCOc1ccc(C(C)(C)C)cc1	n	n	n	n	n
O=C(Nc1nnc(S(=O)(=O)N2CCCCC2)s1)c1ccc(Cl)cc1	n	71	n	n	n
COc1ccc(Cl)cc1NC(=O)c1cccc([N+](=O)[O-])c1O	x	83	x	x	x
COCCN1CCC(CO)C1 (centres undefined)	x	62.4	x	x	x
COc1cc(C(=O)NNC(=O)COc2ccccc2Cl)ccc1OCC(=O)N1CCOCC1	n	n	n	n	n
Cc1ccc(Cl)cc1N1CCN(C(=O)Cc2c(C(=O)O)[nH]c3ccccc23)CC1	n	58	n	n	n
COc1cc(C(=O)NCc2ccccc2Cl)ccc1OCC(=O)N1CCOCC1	x	62.0	x	x	x
COc1ccc(NC(=O)c2cc3ccccc3oc2=O)cc1	x	n	x	x	x
COc1cc(C(=O)NC2CC(C)(C)Cc3c2cnn3-c2ccccc2)cc(OC)c1OC (centres undefined)	n	57	n	n	n
SMILES	Jurkat NFkB inh	CRFBP-R2 block	CHOP UPR activ	UPR XBP1 act	697 NFkB inh
CC(C)[C@@H](C(=O)NCc1ccco1)N1C(=O)N2CCc3c([nH]c4ccccc34)[C@@]2(C)C1=O	n	n	n	n	n
CCOc1ccc(C(=O)Nc2ccc(NC(=O)c3ccco3)c(Cl)c2)cc1Br	n	n	n	n	n
O=C1c2cccc3cccc(c23)C(=O)N1CCN1CCN(C(=S)Nc2ccc(F)cc2)CC1	n	x	43	n	n
CC(=O)Nc1ccc2nc(NC(=O)c3cccs3)sc2c1	n	n	n	n	n
CNS(=O)(=O)c1cccc(C(=O)OCC(=O)c2ccc3[nH]c(=O)[nH]c3c2)c1	n	n	n	n	n
O=C(COC(=O)c1ccncc1)Nc1cc(S(=O)(=O)N2CCOCC2)ccc1Cl	n	67.2	n	n	n
